Assay outcomes (PubChem BioAssay)
This is a sample that favours compounds with a hit; in the whole collection about 3.5% have one here.
MrgX1 ag: agonists of human MrgX1 receptor; B-score at 10 µM; AID 588627; MrgX1-HEK293 cells, Fluo-4 calcium fluorescence, agonist mode; stronger effect = higher value; Q96LB2; hit rate 0.44% among 310,000;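 active = calcium response B-score plate-corrected fluorescence ratio at least 3 library SD, with starting fluorescence B-score inside 5 SD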
Target sequence (Q96LB2 whole entry, looked up): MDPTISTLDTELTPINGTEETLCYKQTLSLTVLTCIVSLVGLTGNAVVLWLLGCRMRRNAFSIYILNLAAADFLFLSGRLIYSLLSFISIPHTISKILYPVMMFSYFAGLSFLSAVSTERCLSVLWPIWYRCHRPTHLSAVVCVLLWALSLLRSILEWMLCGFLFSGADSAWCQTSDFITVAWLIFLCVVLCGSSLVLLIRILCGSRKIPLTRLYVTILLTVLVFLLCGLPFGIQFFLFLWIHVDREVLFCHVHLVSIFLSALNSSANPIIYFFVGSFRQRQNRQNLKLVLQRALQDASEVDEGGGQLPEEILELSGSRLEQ
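Test system: HEK293 cells stably expressing human MrgX1 receptor; amount: 15,000 cells per well; doses: compound delivered in addition one of three; times: overnight plating before 1 h dye loading; detection: Fluo-4 NW calcium-flux fluorescence, kinetic read; read-out basis: B-scored fluorescence response ratio; controls: positive and negative controls per plate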
MrgX1 antag: antagonists of human MrgX1 receptor | Q96LB2 | MRGX1-HEK293 calcium flux, Fluo-4, BAM8-22 antagonism; stronger effect = lower value | B-score at 10 µM | hit rate 1.3% among 310,000 | AID 588676;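 active = calcium-response B-score plate-corrected more than 3 library SD below zero, starting fluorescence within 5 deviations, no agonist response on first addition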;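 note: peak minus trough fluorescence over baseline after final BAM8-22 challenge near maximal dose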
MrgX1 PAM: allosterically activates human MrgX1 receptor signaling | B-score at 10 µM | AID 588675 | MrgX1-HEK293, Fluo-4 calcium flux, FDSS; stronger effect = higher value | Q96LB2 | hit rate 0.63% among 310,000;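 active = plate-corrected calcium response at least 3 library SD above typical, normal starting fluorescence, not activating the receptor alone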;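 note: compound read alongside a low EC10 to EC30 dose of BAM8-22 agonist; peak minus trough fluorescence over baseline measured at the second addition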
RGS4 inh: human RGS4 inhibition | P49798 | HEK293 M3R/RGS4 inducible, Fluo-4 calcium flux; stronger effect = higher value; triggered by carbachol at its EC20 | B-score at 10 µM | hit rate 0.45% among 310,000 | AID 463165;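 active = B-score, a plate-corrected calcium signal, over three deviations above library mean, with baseline fluorescence within five deviations of library mean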;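 note: RGS4 expression induced by doxycycline in cells with stable M3 receptor; B-score is computed from the integrated fluorescence ratio over baseline after carbachol; higher B-score means a larger calcium signal and so more RGS4 inhibition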
Target sequence (P49798 whole entry, looked up): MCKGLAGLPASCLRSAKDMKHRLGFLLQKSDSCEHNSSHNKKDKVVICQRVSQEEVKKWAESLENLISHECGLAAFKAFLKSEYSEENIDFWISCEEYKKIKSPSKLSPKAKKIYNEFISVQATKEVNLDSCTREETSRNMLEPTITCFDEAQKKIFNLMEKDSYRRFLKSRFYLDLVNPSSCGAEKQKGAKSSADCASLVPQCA
RGS4 act: RGS4 potentiation or activation; HEK293 M3R/inducible RGS4, carbachol calcium flux Fluo4; stronger effect = lower value; B-score at 10 µM; hit rate 0.92% among 310,000; AID 463111;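 active = B-score of the integrated calcium signal more than 4 SD below the library mean, with starting fluorescence not abnormally high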;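 note: negative B-score means reduced calcium response which marks RGS4 activation or potentiation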
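Test system: HEK293 cells with stable M3R and inducible RGS4; also added: carbachol at ECmax as muscarinic agonist stimulus; schedule: dye loading 30 min 37 °C, buffer rest 30 min RT; technique: kinetic calcium fluorescence imaging with Fluo4-AM dye, 2 µM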
MrgX1 antag conf: reconfirmed antagonist of human MrgX1 receptor signaling | shares compounds with MrgX1 antag | MrgX1-HEK293, BAM8-22 calcium flux, Fluo-4; stronger effect = lower value | remaining BAM8-22 calcium response % of control (stronger effect = lower value), % at 10 µM | hit rate 19% among 2,300 | AID 602420;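 active = remaining agonist calcium response no higher than 100% minus 3 SD of agonist-only control wells, with starting fluorescence near control levels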;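 note: agonist BAM8-22 given at a near maximal EC90 to ECmax level; peak minus minimum fluorescence divided by baseline after agonist addition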
HEK293 Ca flux: activity in parental HEK293 cells lacking MrgX1. shares compounds with MrgX1 antag. Fluo-4 calcium fluorescence, FDSS. fluorescence ratio F(max-min)/F0 at 10 µM. hit rate 2% among 4,000. AID 624111;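 active = duplicate-averaged calcium fluorescence ratio at least three times the standard deviation of buffer wells, a nonspecific response in parental cells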
HEK293 Ca counter: MrgX1 allosteric activator counter-screen hit in parental HEK293 cells | shares compounds with MrgX1 antag | fluorescence ratio F(max-min)/F0 at 10 µM | parental HEK293 calcium flux, Fluo-4 fluorescence ratio; stronger effect = higher value | hit rate 0.4% among 4,000;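 active = calcium fluorescence ratio, averaged over duplicates, at least 3 SD of the buffer-well ratio, meaning a nonspecific response in receptor-free cells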;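 note: untransfected parental HEK293 lacking MrgX1 used as counterscreen for MrgX1 allosteric activators; fluorescence change taken during the second addition on a kinetic imager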
HEK293 Ca cntr2: activity in parental HEK293 cells lacking MrgX1 receptor | shares compounds with MrgX1 antag | Fluo-4 calcium fluorescence (FDSS); stronger effect = higher value | fluorescence ratio F(max-min)/F0 at 10 µM | hit rate 8.7% among 4,000;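 active = calcium fluorescence ratio at least three times the spread of buffer wells, meaning a non-specific response in parental cells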
Starred values were filed as active, the others as inactive; i = inactive; / = no result shown.

SMILES	MrgX1 ag	MrgX1 antag	MrgX1 PAM	RGS4 inh	RGS4 act	MrgX1 antag conf	HEK293 Ca flux	HEK293 Ca counter	HEK293 Ca cntr2
CC(C)N1CCc2c(sc(NC(=O)CN3C(=O)c4ccccc4C3=O)c2C(N)=O)C1	i	i	i	i	i	/	/	/	/
C[n+]1c(/C=C/c2ccc(O)cc2)ccc2ccccc21	i	i	i	i	i	/	/	/	/
N#C/C(=C\c1ccc(O)cc1)C(=O)N1CCCC1	i	i	i	i	i	/	/	/	/
COCC(C)NC(=O)c1cc(-c2ccc(O)cc2)on1 (stereo not drawn)	i	-6*	i	i	i	i	i	i	i
Cc1ccc(-c2nc3ncccn3c2Nc2ccc3c(c2)OCO3)o1	i	-5.4*	i	i	i	i	i	i	i
CCCOC(=O)c1ccc(NC(=O)C(CC)CC)cc1	i	-6.4*	i	i	i	i	i	i	i
CCCc1nnc(-c2ccc(OC)cc2)o1	i	-6*	i	i	i	i	i	i	i
Nc1c(C(=O)Nc2ccccc2F)sc2nc(-c3ccco3)ccc12	i	-5.3*	i	i	i	78%*	i	i	i
Cc1nc2nc(C)c(CCC(=O)N3CCOCC3)c(C)n2n1	i	-5.3*	i	i	i	i	i	i	68*
Cn1cccc1/C=N/N1CCN(Cc2cccc3ccccc23)CC1	i	i	i	i	i	/	/	/	/
Cc1c(CC(=O)O)c(=O)oc2c(C)c(OCc3ccc(F)cc3F)ccc12	i	i	i	i	i	/	/	/	/
O=C(CSC1=NCCS1)N1CCN(c2ccc(Cl)cc2)CC1	i	-6.3*	i	i	i	i	i	i	i
CCC(=O)Nc1ccc(NC(=S)Nc2ccccc2)cc1	i	-4.8*	i	i	i	i	i	i	i
c1ccc(COc2cccc(CN3CCc4ccccc4C3)c2)cc1	i	i	i	i	i	/	/	/	/
C=C(C)[C@@H]1CC=C(CN2CCN(Cc3ccccc3)CC2)CC1	i	i	i	i	i	/	/	/	/
Cc1ccc(-c2csc(NC(=O)c3ccc4c(=O)n5c(nc4c3)CCCCC5)n2)cc1	i	-5.5*	i	i	i	71%*	i	i	i
N#C/C(=C(/O)CSc1nnc(Cc2cccs2)n1C1CCCCC1)c1nc2ccccc2[nH]1	i	i	i	i	i	/	/	/	/
Cc1cc2oc(=O)cc(CN3CCN(S(=O)(=O)c4ccc5c(c4)OCCO5)CC3)c2cc1C	i	-8.6*	i	i	i	i	i	i	i
Cc1nn(C)cc1S(=O)(=O)Nc1ccc(F)c(F)c1	i	i	i	i	i	/	/	/	/
NC1=NC(c2ccccc2Cl)n2c(nc3ccccc32)N1 (stereo not drawn)	i	-8.6*	i	i	i	i	i	i	i
COc1ccc(N2CCN(C3CCCCC3NS(=O)(=O)c3ccc(Cl)cc3)CC2)cc1 (stereo not drawn)	i	-7.6*	i	i	i	i	i	i	i
CCOC(=O)C1(CCc2ccccc2)CCN(Cc2ccc(C(=O)OC)cc2)CC1	i	i	i	i	i	/	/	/	/
Cc1ccc(S(=O)(=O)c2cc3c(=O)n4ccccc4nc3n(Cc3ccco3)c2=N)cc1	i	-4.6*	i	i	i	76%*	i	i	i
O=C(O)CCc1ccc(-c2cccs2)n1-c1ccc(C(=O)O)cc1	i	-4.7*	i	i	i	i	i	i	i
O=C(CCSc1ccccc1)NCc1cccnc1	i	-5.5*	i	i	i	85%*	i	i	i
SMILES	MrgX1 ag	MrgX1 antag	MrgX1 PAM	RGS4 inh	RGS4 act	MrgX1 antag conf	HEK293 Ca flux	HEK293 Ca counter	HEK293 Ca cntr2
Cc1ccc(Cc2cnc(N3C(=N)SC(c4ccccc4)C3=O)s2)cc1 (stereo not drawn)	i	-5.2*	i	i	i	i	i	i	i
CC(=O)c1ccc(-n2c(CCC(=O)O)ccc2-c2cccs2)cc1	i	i	i	i	i	/	/	/	/
CC(=O)NCCc1ccc(S(=O)(=O)NC2OC(=O)c3ccccc32)cc1 (stereo not drawn)	i	-4.8*	i	i	i	i	i	i	i
Cc1[nH]c2ccccc2c(=O)c1CN1CCCCC1	i	-6.8*	i	i	i	i	i	i	i
CC1=NN(c2ccccc2)C(=O)/C1=C/C=C/c1ccccc1	i	i	i	i	i	/	/	/	/
O=C(NC(NC(=S)Nc1ccc(Cl)c(Cl)c1)C(Cl)(Cl)Cl)c1ccco1 (stereo not drawn)	i	i	i	i	i	/	/	/	/
O=C(Nc1cccc(C(=O)N2CCCCC2)c1)c1ccccc1Br	i	i	i	i	i	/	/	/	/
COc1ccc(NC(=O)CSc2nc(=O)n(CCN3CCOCC3)c3c2CCC3)c(OC)c1	i	-7.6*	i	i	i	i	i	i	i
Cc1c(C(=O)N2CCCCCC2)c(S(=O)(=O)NCc2ccccc2Cl)c(C)n1C	i	i	i	i	i	/	/	/	/
O=C(CSCc1nc2ccccc2[nH]1)Nc1ccc2ccccc2c1	i	-4.9*	i	i	i	i	i	i	i
COc1ccc(NC(=O)N2CCCC2C(=O)NCc2ccc(F)cc2)cc1 (stereo not drawn)	i	-13*	i	i	i	i	i	i	i
O=C(NCc1ccccc1)C(=O)NCC1CCCN1S(=O)(=O)c1cccs1 (stereo not drawn)	i	-16*	i	i	i	i	i	i	i
